Laboratory results taken from ChEMBL document CHEMBL4265954, “Discovery of potent liver-selective stearoyl-CoA desaturase-1 (SCD1) inhibitors, thiazole-4-acetic acid derivatives, for the treatment of diabetes, hepatic steatosis, and obesity” (Eur J Med Chem, 2018).
pIC50: −log10 of the molar value.

Legend:
[1] = target: Cytochrome P450 2C19 (Homo sapiens, UniProt P33261); assay: Inhibition of CYP2C19 (unknown origin); format: ADME
[2] = target: Cytochrome P450 2C9 (Homo sapiens, UniProt P11712); assay: Inhibition of CYP2C9 (unknown origin); format: ADME
[3] = AUC in Sprague-Dawley rat at 100 mg/kg, po; format: ADME, organism-based; settings: in vivo
In short: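 Male 6-week-old SD rats, 5 per group, dosed orally once daily for 2 weeks as a suspension in 0.5% methylcellulose aqueous solution. Plasma drug levels taken 24 h after dosing on days 1, 5 and 10. Exposure figure is from this 2-week repeat-dose toxicity study.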

[4] = Drug uptake in high sucrose diet Sprague-Dawley rat eyelid at 10 mg/kg, po treated after 6 hrs; format: ADME, organism-based; settings: read-out: Drug uptake
In short: (§1)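 Sprague-Dawley rats on a high sucrose diet, given a single oral 10 mg/kg dose. Plasma, liver and eyelid drug concentrations were measured 6 h later, n=3. Liver/eyelid ratio was taken from the tissue concentrations.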

[5] = test system: Mus musculus; assay: Antidiabetic activity in high fat diet fed C57BL/6J mouse assessed as reduction in plasma glucose AUC (0 to 120 mins) administered orally as diet mixture for 43 days and measured on day 22 of administration after overnight fasting by OGTT method; format: functional, organism-based
In short: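 Male? not stated. C57BL/6J mice fed high fat diet for one month, then given compound as HFD admixture (0.0040% or 0.0133%) for ~3 or 10 mg/kg/day over 43 days (10–16 weeks of age); controls on normal chow or HFD. Day 22: overnight fast, glucose load 1 g/kg; plasma glucose at 0, 0.5, 1, 2 h, AUC calculated; n=5–8, mean ± SD, Dunnett's test.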

[6] = Apparent terminal half life in Sprague-Dawley rat at 10 mg/kg, po; format: ADME, organism-based; settings: in vivo, read-out: betat1/2(app) (converted)
In short: (§2)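 Two male Sprague-Dawley rats per route, 10 mg/kg po and 1 mg/kg iv. Cmax, tmax, terminal-phase half-life and AUC0-inf were taken from plasma concentration–time curves. Bioavailability was derived from the po and iv data.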

[7] = target: T1, Acyl-CoA desaturase 1 (Mus musculus, UniProt P13516); assay: Inhibition of mouse liver microsome SCD assessed as reduction in [3H]H2O production using stearoyl [9,10-3H]CoA as substrate in presence of NADH incubated for 30 mins by scintillation counting method; format: microsomes
T1 sequence (P13516 whole entry): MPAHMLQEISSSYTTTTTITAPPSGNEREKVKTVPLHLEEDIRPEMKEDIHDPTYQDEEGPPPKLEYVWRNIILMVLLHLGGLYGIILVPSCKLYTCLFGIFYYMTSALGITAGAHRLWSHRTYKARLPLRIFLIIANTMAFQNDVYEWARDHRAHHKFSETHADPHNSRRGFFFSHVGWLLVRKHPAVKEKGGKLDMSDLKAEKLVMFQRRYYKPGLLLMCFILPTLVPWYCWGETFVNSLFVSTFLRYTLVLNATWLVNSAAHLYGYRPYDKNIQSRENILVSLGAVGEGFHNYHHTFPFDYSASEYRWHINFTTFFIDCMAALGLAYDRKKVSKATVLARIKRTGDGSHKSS
In short: (§3)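 Desaturation of [9,10-3H]stearoyl-CoA measured as released [3H]H2O. Water was separated from charcoal-adsorbed substrate by filtration and counted by scintillation. Remaining activity = (compound − background)/(control − background). DMSO wells served as control and pre-stopped wells as background. IC50 was interpolated from the two points bracketing 50%.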

[8] = test system: Rattus norvegicus; assay: Ex vivo inhibition of SCD1 in high sucrose diet Sprague-Dawley rat liver treated orally for 6 hrs followed by incubation with [14C]stearoyl-CoA substrate for 10 mins by TLC assay; format: functional, organism-based
In short: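 Sprague-Dawley rats on a high sucrose diet, given oral 1 or 10 mg/kg. Liver, epididymal adipose and eyelid were taken 6 h later and homogenized. S9 SCD activity was measured by [14C]stearoyl-CoA conversion to oleate and quantified by AgNO3 TLC imaging. Result is % remaining activity versus control, mean ± SD, n=3.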

[9] = target: T2, Acyl-CoA desaturase 1 (Rattus norvegicus, UniProt P07308); assay: Inhibition of rat liver microsome SCD assessed as reduction in [3H]H2O production using stearoyl [9,10-3H]CoA as substrate in presence of NADH incubated for 30 mins by scintillation counting method; format: microsomes; in short: as §3
T2 sequence (P07308 whole entry): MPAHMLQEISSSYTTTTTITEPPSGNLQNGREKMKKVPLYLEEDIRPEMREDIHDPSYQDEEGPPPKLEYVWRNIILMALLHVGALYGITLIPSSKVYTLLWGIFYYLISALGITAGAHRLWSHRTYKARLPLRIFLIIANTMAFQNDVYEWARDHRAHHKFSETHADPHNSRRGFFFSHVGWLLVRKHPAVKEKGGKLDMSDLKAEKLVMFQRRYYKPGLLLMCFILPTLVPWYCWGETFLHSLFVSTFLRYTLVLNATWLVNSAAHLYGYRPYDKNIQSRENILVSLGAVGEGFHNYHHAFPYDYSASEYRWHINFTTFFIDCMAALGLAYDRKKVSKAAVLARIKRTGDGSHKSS

[10] = Toxicity in Sprague-Dawley rat administered orally once daily for 2 weeks; format: organism-based; settings: in vivo, po
In short: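 Male Sprague Dawley rats, 6 weeks old (5 per group), were dosed orally once daily for 2 weeks at 100 or 1000 mg/kg as a suspension in 0.5% methylcellulose; controls received vehicle. Readouts: clinical observations, body weight, food consumption, ophthalmoscopy in week 2, and terminal necropsy, hematology, clinical chemistry, organ weights and histopathology. Plasma levels were measured 24 h post-dose on days 1, 5 and 10.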

[11] = Total clearance in C57BL/6J mouse at 1 mg/kg, iv; format: ADME, organism-based; settings: in vivo
In short: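 Single intravenous dose of 1 mg/kg, with a parallel oral arm at 10 mg/kg, given to two male animals per species: C57BL/6J mice and Sprague Dawley rats. Total body clearance was derived from the plasma concentration–time profile of the compound.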

[12] = Drug uptake in high sucrose diet Sprague-Dawley rat liver at 10 mg/kg, po treated after 6 hrs; format: ADME, organism-based; settings: read-out: Drug uptake; in short: as §1
[13] = Oral bioavailability in Sprague-Dawley rat at 10 mg/kg; format: ADME, organism-based; settings: in vivo; in short: as §2
[14] = AUC (0 to infinity) in C57BL/6J mouse at 10 mg/kg, po; format: ADME, organism-based; parameters: dose 10 mg/kg, time infinity, route oral; settings: in vivo
[15] = test system: Rattus norvegicus; assay: Anti-hepatic steatosis activity in high sucrose very low fat diet fed Sprague-Dawley rat assessed as reduction in triglyceride level in liver administered orally once daily for 8 days and measured on day 8 post last dose; format: functional, organism-based
In short: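 SD rats kept on a high sucrose very low fat diet, dosed orally at 1 or 10 mg/kg once daily for 8 days. On day 8, liver slices were homogenized in methanol and extracted with methanol/chloroform. The supernatant was dried under N2 and redissolved in 2-propanol. Triglyceride was read on an automatic analyzer and expressed as mg/g tissue.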

[16] = Tmax in Sprague-Dawley rat at 10 mg/kg, po; format: ADME, organism-based; settings: in vivo; in short: as §2
[17] = test system: Mus musculus; assay: Antiobesity activity in high fat diet fed C57BL/6J mouse assessed as reduction in diet-induced body weight gain administered orally as diet mixture for 43 days; format: functional, organism-based
In short: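 C57BL/6J mice, individually housed, fed HFD for one month, then given HFD admixed with drug (0.0040% for 3 mg/kg/day, 0.0133% for 10 mg/kg/day) for 43 days, from 10 to 16 weeks of age. Chow-fed normal group as control. Body weight measured every 3–4 days. Mean ± SD, n=5–8. Dunnett's test versus HFD control.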

Sequence of Cytochrome P450 2C19 (P33261 whole entry): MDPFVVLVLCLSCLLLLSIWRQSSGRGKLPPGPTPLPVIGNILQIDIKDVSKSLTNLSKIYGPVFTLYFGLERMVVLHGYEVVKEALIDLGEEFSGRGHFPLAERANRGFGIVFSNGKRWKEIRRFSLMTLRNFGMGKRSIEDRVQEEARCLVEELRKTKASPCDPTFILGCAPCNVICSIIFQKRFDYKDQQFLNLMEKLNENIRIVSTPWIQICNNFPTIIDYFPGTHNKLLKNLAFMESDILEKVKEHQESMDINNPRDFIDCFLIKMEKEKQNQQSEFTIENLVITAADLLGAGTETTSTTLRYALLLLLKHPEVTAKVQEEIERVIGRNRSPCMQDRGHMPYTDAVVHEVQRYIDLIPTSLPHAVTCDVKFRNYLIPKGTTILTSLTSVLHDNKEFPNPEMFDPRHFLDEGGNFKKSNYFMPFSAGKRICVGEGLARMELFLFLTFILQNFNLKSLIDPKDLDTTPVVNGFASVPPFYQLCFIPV
Sequence of Cytochrome P450 2C9 (P11712 whole entry): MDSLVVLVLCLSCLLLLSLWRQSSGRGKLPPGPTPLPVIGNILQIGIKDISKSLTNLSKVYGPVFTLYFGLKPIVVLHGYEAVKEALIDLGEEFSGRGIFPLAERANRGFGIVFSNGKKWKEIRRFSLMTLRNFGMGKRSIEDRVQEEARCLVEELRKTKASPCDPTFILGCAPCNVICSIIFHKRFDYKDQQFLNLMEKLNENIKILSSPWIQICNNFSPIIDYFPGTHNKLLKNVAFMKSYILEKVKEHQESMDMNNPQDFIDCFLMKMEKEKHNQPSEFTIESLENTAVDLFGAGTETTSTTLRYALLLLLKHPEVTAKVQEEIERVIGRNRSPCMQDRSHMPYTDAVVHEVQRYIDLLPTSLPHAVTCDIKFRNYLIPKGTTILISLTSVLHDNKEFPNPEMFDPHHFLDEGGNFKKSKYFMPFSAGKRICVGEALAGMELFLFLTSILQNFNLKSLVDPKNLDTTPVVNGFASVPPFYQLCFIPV

pIC50 [1]: < 4.30 | pIC50 [2]: < 4.30 | AUC [3]: 179 µM·h | concentration at 6 h [4]: 160 nM | half-life [6]: 4.7 h | pIC50 [7]: 8.27 | pIC50 [9]: 8.19 | clearance [11]: 10.2 mL/min/kg | concentration at 6 h [12]: 1000 nM | bioavailability [13]: 16% | AUC(0-inf) [14]: 10.2 µM·h | Tmax [16]: 0.5 h
Structure (SMILES): CCCCc1ccccc1NCc1ccc(C(=O)Nc2nc(CC(=O)O)cs2)s1
Activity [5]: Dose-dependent effect | inhibition [8]: Dose-dependent effect | NOAEL at 336 h [10]: 100 mg/kg | Activity [15]: Dose-dependent effect | Activity [17]: Dose-dependent effect
